ChEMBL document CHEMBL2424586, “Polyoxygenated cinnamoylcoumarins as conformationally constrained analogs of cytotoxic diarylpentanoids: synthesis and biological activity” (Eur J Med Chem, 2013)

Legend:
[1] = tested on: Radical scavenging activity; test: Antioxidant activity assessed as DPPH free radical scavenging activity after 30 mins; assay type: functional
[2] = Antioxidant activity assessed as ferric ion reducing ability after 20 mins by FRAP assay; assay type: functional
Outline: (§1)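 FRAP reagent: acetate buffer (300 mM, pH 3.6), TPTZ (10 mM in 40 mM HCl) and FeCl3 (20 mM) at 10:1:1, diluted to 1/3 with methanol and pre-warmed to 37 °C. Diluted compound added, 20 min at 37 °C, A593. Values read from FeSO4·7H2O calibration curve; quercetin as reference.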

MOLT-4 = test: Cytotoxicity against human MOLT4 cells after 72 hrs by MTT assay; assay type: functional, cell-based; conditions: MOLT-4, 72 h
Outline: (§2)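 MCF-7 grown as monolayer, K562 and MOLT-4 in suspension; seeded at 30,000, 40,000 and 40,000 cells/ml respectively and incubated overnight at 37 °C. Compounds dissolved in DMSO, diluted in medium, final DMSO ≤0.5%; cisplatin as reference.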

MCF7 = test: Cytotoxicity against human MCF7 cells after 72 hrs by MTT assay; assay type: functional, cell-based; conditions: MCF7, 72 h; outline: as §2
K562 = test: Cytotoxicity against human K562 cells after 72 hrs by MTT assay; assay type: functional, cell-based; conditions: K562, 72 h; outline: as §2
[3] = Antioxidant activity assessed as ferric ion reducing ability after 20 mins by FRAP assay relative to quercetin; assay type: functional; outline: as §1
Rattus norvegicus = species on record: Rattus norvegicus; test: Reduction of total thiol content in Wistar rat liver mitochondria after 1 hr by DTNB method; assay type: functional
Outline: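 Wistar rat liver mitochondria isolated by differential centrifugation (1500 × g, then 10,000 × g, 10 min, 4 °C) and suspended in Tris-HCl 0.05 M/sucrose 0.25 M/KCl/MgCl2/Na2HPO4, pH 7.4. Protein by Bradford. Mitochondria (1 mg/mL) exposed 1 h to compound, then total thiols measured by DTNB at 412 nm against a GSH standard curve; mean ± SD, n = 3.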

SMILES | IC50 [1] | Activity [2] | IC50 (MOLT-4) | IC50 (MCF7) | IC50 (K562) | fold change (FC) [3] | Activity (Rattus norvegicus)
COc1cccc(/C=C/C(=O)c2cc3cc(OCc4ccccc4)ccc3oc2=O)c1OC | 1270 µM | 4.4 mM | 23.6 µM | 21.3 µM | 48.9 µM | – | –
COc1cccc(/C=C/C(=O)c2cc3cc(O)ccc3oc2=O)c1OC | 160 µM | 25.7 mM | 6.7 µM | 8.8 µM | 17.3 µM | 0.3 | –
COc1cc(/C=C/C(=O)c2cc3ccc(O)cc3oc2=O)cc(OC)c1OC | 190 µM | 8.7 mM | 3.8 µM | 8.8 µM | 7.3 µM | – | Dose-dependent effect
COc1cccc(COc2ccc3cc(C(=O)/C=C/c4cc(OC)ccc4OC)c(=O)oc3c2)c1 | 750 µM | 9.5 mM | 13.8 µM | > 100 µM | 35.1 µM | – | –
COc1cccc(COc2ccc3cc(C(=O)/C=C/c4ccccc4)c(=O)oc3c2)c1 | 890 µM | 10.4 mM | > 100 µM | 33.7 µM | > 100 µM | – | –
O=C(/C=C/c1ccc2c(c1)OCO2)c1cc2ccc(O)cc2oc1=O | 540 µM | 13.7 mM | 26.2 µM | 38.9 µM | 31.7 µM | – | –
COc1cc(/C=C/C(=O)c2cc3cc(OCc4ccccc4)ccc3oc2=O)cc(OC)c1OC | 1150 µM | 8.1 mM | 10.3 µM | 26.5 µM | 66.4 µM | – | –
COc1cccc(COc2ccc3cc(C(=O)/C=C/c4cccc(OC)c4OC)c(=O)oc3c2)c1 | 720 µM | 7.6 mM | 22.8 µM | 35.1 µM | 45.5 µM | – | –
O=c1c(O)c(-c2ccc(O)c(O)c2)oc2cc(O)cc(O)c12 [QUERCETIN] | 8.12 µM | 87.1 mM | – | – | – | – | –
O=C(/C=C/c1ccc2c(c1)OCO2)c1cc2cc(O)ccc2oc1=O | 480 µM | 15.3 mM | 2 µM | 9.7 µM | 14.6 µM | – | –
COc1cccc(COc2ccc3cc(C(=O)/C=C/c4ccc5c(c4)OCO5)c(=O)oc3c2)c1 | 460 µM | 7.5 mM | > 100 µM | > 100 µM | 22.8 µM | – | –
COC(=O)c1ccc(/C=C/C(=O)c2cc3ccc(O)cc3oc2=O)cc1 | – | – | 3.7 µM | 5.5 µM | 4.4 µM | – | –
COC(=O)c1ccc(/C=C/C(=O)c2cc3cc(O)ccc3oc2=O)cc1 | – | – | 7.1 µM | 1.3 µM | 15.8 µM | – | –
COc1cccc(COc2ccc3cc(C(=O)/C=C/c4ccc(Cl)cc4Cl)c(=O)oc3c2)c1 | 480 µM | 7.1 mM | – | – | – | – | –
COc1cc(/C=C/C(=O)c2cc3cc(O)ccc3oc2=O)cc(OC)c1OC | 180 µM | 9.6 mM | 3.9 µM | 10.9 µM | 8.8 µM | – | –
COc1cccc(/C=C/C(=O)c2cc3ccc(O)cc3oc2=O)c1OC | 150 µM | 25.2 mM | 7 µM | 16.6 µM | 14.6 µM | 0.3 | Dose-dependent effect
COc1cccc(COc2ccc3cc(C(=O)/C=C/c4c(Cl)cccc4Cl)c(=O)oc3c2)c1 | 940 µM | 5.3 mM | 12.5 µM | 10.1 µM | 15.6 µM | – | –
COc1cccc(COc2ccc3cc(C(=O)/C=C/c4ccc(C)cc4)c(=O)oc3c2)c1 | 2630 µM | 6.6 mM | > 50 µM | > 50 µM | > 50 µM | – | –
O=C(/C=C/c1ccc2c(c1)OCO2)c1cc2cc(OCc3ccccc3)ccc2oc1=O | 570 µM | 12.6 mM | > 50 µM | > 50 µM | > 50 µM | – | –
COc1ccc(/C=C/C(=O)c2cc3ccc(OCc4cccc(OC)c4)cc3oc2=O)cc1 | 930 µM | 14.3 mM | > 100 µM | > 100 µM | > 100 µM | – | –
